Our source for the IC50, Activity and inhibition values is ChEMBL document CHEMBL2062477, “Dual-Specificity Phosphatase CDC25A/B Inhibitor Identified from a Focused Library with Nonelectrophilic Core Structure” (ACS Med Chem Lett, 2012).

Test [1] has as its target T1, M-phase inducer phosphatase 1 (Homo sapiens, UniProt P30304).
T1 sequence (P30304 whole entry): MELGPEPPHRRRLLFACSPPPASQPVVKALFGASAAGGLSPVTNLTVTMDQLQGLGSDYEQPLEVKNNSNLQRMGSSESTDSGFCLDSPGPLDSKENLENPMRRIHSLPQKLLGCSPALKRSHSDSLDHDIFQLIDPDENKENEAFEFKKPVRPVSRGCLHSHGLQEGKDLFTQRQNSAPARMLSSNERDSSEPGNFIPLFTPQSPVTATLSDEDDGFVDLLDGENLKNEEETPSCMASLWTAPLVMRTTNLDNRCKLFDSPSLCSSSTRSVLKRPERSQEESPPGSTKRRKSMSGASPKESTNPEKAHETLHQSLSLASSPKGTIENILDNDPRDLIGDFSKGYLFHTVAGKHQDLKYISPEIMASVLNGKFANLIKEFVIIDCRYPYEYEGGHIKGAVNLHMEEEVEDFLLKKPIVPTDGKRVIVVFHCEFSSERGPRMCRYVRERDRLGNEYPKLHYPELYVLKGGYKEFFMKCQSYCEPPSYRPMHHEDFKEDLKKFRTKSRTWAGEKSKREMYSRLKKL
Put plainly: Inhibition of CDC25A.

The target in test [2] is T2, M-phase inducer phosphatase 2 (Homo sapiens, UniProt P30305).
T2 sequence (P30305 whole entry): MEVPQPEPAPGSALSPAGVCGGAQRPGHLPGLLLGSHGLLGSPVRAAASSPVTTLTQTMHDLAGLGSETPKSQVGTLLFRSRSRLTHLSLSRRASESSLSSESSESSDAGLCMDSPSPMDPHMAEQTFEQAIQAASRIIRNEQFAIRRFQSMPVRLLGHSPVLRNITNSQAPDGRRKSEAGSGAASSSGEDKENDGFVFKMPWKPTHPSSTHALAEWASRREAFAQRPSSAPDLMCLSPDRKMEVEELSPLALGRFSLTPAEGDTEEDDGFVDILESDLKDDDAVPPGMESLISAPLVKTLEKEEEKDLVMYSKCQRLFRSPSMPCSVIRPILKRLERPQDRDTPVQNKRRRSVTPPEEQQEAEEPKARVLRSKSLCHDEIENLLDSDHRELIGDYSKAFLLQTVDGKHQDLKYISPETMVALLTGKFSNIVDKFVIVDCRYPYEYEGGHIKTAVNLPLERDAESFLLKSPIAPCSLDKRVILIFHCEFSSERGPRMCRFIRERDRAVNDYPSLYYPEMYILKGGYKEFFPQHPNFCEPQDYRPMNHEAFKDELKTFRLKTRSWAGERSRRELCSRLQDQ
Put plainly: Inhibition of CDC25B.

The target in test [3] is T3, M-phase inducer phosphatase 3 (Homo sapiens, UniProt P30307).
T3 sequence (P30307 whole entry): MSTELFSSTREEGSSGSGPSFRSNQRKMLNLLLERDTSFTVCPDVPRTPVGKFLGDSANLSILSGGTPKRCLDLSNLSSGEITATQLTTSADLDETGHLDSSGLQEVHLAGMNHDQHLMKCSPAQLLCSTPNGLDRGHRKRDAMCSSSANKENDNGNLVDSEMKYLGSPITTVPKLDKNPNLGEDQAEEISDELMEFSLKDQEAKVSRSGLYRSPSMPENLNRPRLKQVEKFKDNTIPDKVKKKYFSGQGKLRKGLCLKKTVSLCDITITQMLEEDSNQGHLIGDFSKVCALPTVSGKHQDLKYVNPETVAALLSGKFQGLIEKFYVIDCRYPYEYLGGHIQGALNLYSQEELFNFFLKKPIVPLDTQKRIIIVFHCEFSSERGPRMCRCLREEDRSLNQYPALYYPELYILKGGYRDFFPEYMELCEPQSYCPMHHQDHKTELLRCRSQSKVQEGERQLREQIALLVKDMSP
Put plainly: Inhibition of CDC25C.

Test [4] concerns the target Dual specificity protein phosphatase 3 (Homo sapiens, UniProt P51452). Put plainly: Inhibition of VHR.
Test [5] deals with T4, Dual specificity protein phosphatase 1 (Homo sapiens, UniProt P28562).
T4 sequence (P28562 whole entry): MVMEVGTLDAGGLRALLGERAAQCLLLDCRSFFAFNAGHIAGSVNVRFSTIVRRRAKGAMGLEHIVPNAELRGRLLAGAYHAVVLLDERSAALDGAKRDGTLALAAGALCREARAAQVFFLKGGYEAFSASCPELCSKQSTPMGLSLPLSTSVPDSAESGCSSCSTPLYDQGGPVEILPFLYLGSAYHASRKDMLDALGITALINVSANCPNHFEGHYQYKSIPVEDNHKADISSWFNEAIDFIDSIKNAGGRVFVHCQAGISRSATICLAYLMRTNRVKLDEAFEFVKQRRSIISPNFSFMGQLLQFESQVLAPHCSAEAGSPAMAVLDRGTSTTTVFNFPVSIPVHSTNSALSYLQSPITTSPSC
The experiment in a line: Inhibition of MKP1.

The target in test [6] is T5, Dual specificity protein phosphatase 6 (Homo sapiens, UniProt Q16828).
T5 sequence (Q16828 whole entry): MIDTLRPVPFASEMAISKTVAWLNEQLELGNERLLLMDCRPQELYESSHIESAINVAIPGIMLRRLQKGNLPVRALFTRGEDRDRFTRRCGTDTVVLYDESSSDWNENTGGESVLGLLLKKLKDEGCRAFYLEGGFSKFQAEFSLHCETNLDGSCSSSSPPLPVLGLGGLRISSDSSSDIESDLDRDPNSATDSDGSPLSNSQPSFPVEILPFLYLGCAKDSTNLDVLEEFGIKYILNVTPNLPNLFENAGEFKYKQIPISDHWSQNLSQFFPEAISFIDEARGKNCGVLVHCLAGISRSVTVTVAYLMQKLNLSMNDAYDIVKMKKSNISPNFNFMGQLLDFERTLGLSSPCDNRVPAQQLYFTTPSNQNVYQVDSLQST
The experiment in a line: Inhibition of MKP3.

Test [7] concerns the target T6, Tyrosine-protein phosphatase non-receptor type 1 (Homo sapiens, UniProt P18031).
T6 sequence (P18031 whole entry): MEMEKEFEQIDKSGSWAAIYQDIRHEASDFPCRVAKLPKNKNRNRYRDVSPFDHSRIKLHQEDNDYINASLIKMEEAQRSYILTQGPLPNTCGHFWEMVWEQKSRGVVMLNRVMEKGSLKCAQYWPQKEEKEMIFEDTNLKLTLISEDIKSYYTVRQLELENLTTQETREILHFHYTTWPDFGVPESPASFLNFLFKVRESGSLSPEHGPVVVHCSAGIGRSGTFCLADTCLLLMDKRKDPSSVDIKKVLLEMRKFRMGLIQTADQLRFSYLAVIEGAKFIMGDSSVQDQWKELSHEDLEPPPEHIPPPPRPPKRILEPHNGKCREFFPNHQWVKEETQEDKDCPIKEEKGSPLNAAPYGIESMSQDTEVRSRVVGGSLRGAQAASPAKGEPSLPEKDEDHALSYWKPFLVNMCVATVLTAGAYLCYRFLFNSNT
Put plainly: Inhibition of PTP1B.

Test [8] can be described thus: Cell cycle arrest in mouse tsFT210 cells assessed as accumulation at G2/M phase by propidium iodide staining-based flow cytometric analysis. It is filed as functional. In a few lines:
(§1)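 tsFT210 cells synchronized at G2 by 17 h at 39 °C, then released for 4 h at 32 °C with compound (5–50 μM) or DMSO vehicle; 100 nM nocodazole reference. Cell-cycle phase distribution, including sub-G1, determined by flow cytometry.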

Test [9] has as its system tsFT210. The experiment in a line: Inhibition of CDC25 in mouse tsFT210 cells assessed as hyperphosphorylation of CDK1 protein by Western blot analysis. The test is classed as cell-based. In a few lines: (§2)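 G2-arrested tsFT210 cells (39 °C, 17 h) released at 32 °C for 4 h with compound or vehicle; CDK1 phosphorylation status and total CDK1 assessed by Western blotting.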

Test [10] deals with tsFT210. The experiment in a line: Induction of apoptosis in mouse tsFT210 cells assessed as increase in subG1 population at 50 uM after 17 hrs by propidium iodide staining-based flow cytometric analysis. The test is classed as functional, cell-based. The conditions noted are these: in the assay text read “after 4 hrs” for “after 17 hrs”. In a few lines: as §1
Test [11] addresses T1, M-phase inducer phosphatase 1. Put plainly: Inhibition of CDC25A in presence of 2 mM DTT. In a few lines: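 In vitro inhibition of purified CDC25A or CDC25B with DTT concentration in the assay buffer varied.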
In test [12] the test system is tsFT210. Put plainly: Induction of ROS generation in mouse tsFT210 cells at 50 uM at 32 degC for 30 min measured by flow cytometric analysis pretreated with H2DCFDA at 39 degC.
Test [13] in a line: Cell cycle arrest in mouse tsFT210 cells assessed as accumulation at G2/M phase at 5 to 50 uM by propidium iodide staining-based flow cytometric analysis. It is filed as functional. In a few lines: as §1
Test [14] relates to tsFT210. Put plainly: Inhibition of CDC25 in mouse tsFT210 cells assessed as hyperphosphorylation of CDK1 protein at 50 uM by Western blot analysis. It is filed as cell-based. In a few lines: as §2
Test [15] deals with HL-60. Put plainly: cells. The conditions noted are these: Homo sapiens, HL-60, 48 h.

Calls of active or inactive are those of the source. The calls are words filed in the database; no cut-off is given here. Where only a bound is given, the exact number is not on record here.

Dual specificity protein phosphatase 3, sequence (P51452 whole entry): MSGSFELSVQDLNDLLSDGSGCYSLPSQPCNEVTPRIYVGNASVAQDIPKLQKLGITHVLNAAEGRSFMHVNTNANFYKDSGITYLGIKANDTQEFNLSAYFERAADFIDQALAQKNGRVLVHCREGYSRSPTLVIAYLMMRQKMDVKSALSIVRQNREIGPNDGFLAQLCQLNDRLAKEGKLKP

As for `CCCCCCCCCCCCCCC/C(NCc1ccccc1)=C1/C(=O)OC(CO)C1=O` (stereo not drawn), the IC50 in test [1] is 16.6 µM; in test [2], 8.42 µM; in test [3] it was greater than 100 µM; in test [4], 11.4 µM; in test [5], greater than 100 µM; in test [6] it was greater than 100 µM. The IC50 in test [7] is greater than 100 µM; in test [11], 16.6 µM. In addition, in test [8], the Activity entry was “Dose-dependent effect”. Also, in test [9], the inhibition result is “Dose-dependent effect”. In addition, the outcome in test [10] and in test [12] was inactive.

As for `CCCCCCCCCCCCCCCC(NCc1cccc(C)c1)=C1C(=O)OC(CO)C1=O` (mixture of isomers), the IC50 in [1] is greater than 100 µM; in test [2], greater than 100 µM; in test [3] it was greater than 100 µM; in [4], 1.63 µM; in test [5], greater than 100 µM; in test [6], greater than 100 µM. The compound also returned an IC50 in test [7] greater than 100 µM. The outcome in test [13], in [10] and in test [12] was inactive. The inhibition result in [14] was “inactive”.

In the case of `CCCCCCCCCCCCCCCC(NCc1ccc(N(C)C)cc1)=C1C(=O)OC(CO)C1=O` (mixture of isomers), the 50% inhibitory concentration (IC50) is 8.67 µM in test [1]; 6.23 µM in [2]; greater than 100 µM in [3]; 12 µM in [4]; greater than 100 µM in test [5]; greater than 100 µM in test [6]. The results for the half-maximal inhibitory concentration (IC50) in [7] and in test [15] were greater than 100 µM and 10.9 µM, respectively.

Turning to `CCCCCCCCCCCCCCCC(NCc1ccccc1O)=C1C(=O)OC(CO)C1=O` (mixture of isomers), the IC50 is 13.5 µM in test [1]; greater than 100 µM in [3]; 24.9 µM in test [4]; greater than 100 µM in test [5]; greater than 100 µM in test [6]; greater than 100 µM in test [7]. For the same compound, the values for the IC50 in test [11] and in test [15] were 13.5 µM and 2.44 µM, respectively. Also, the Activity result in [8] was “Dose-dependent effect”. For the same compound, the inhibition result in [9] was “Dose-dependent effect”. Further, the result in test [10] and in test [12] was inactive.
